This passage reports viability, differential viability (reversal) and inhibition results from PubChem BioAssay.

A short description of test [1]: reduced viability of SK-BR-3 breast cancer cells – cell-based, 24 h, human, pilot screen (AID 572).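 Further: compound exposure lasted between 18 and 24 h rather than exactly 24 h; 100% = carrier-treated control wells.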 Conditions: SK-BR-3 viability, CellTiter-Glo luminescence, at 10 µM, stronger effect = lower value. (Cellular ATP, detected with luciferase, serves as a proxy for viable cell number.)
The nature of test [2]: HUVEC growth inhibition – cell-based, human, primary screen (AID 575;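 active means viability at or below 30% in both replicate assays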;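 further: 100% = median of untreated cell wells with 0.1% DMSO on each plate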). Conditions: HUVEC proliferation, CellTiter-Glo luminescence, 72 h; at 10 µM; stronger effect = lower value. In outline: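 system = HUVEC primary cells | amount = 1250 cells/well | buffer or medium = supplemented EBM, 2% fetal bovine serum | dosing = single-point 10 µM, DMSO 0.1% final | times = 72 h compound incubation | detection = CTG luminescence | read-out = % viability relative to median vehicle-well signal on each plate | control set = vehicle and MePR control wells | format = collagen-coated 384-well format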

The nature of test [3]: H69AR cell proliferation blockers – human, duplicate replicates, primary screen (AID 580;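 active means viability at or under a set limit in both replicates, limit being median viability minus 3 SD, cut at about 48% in these data, passing the limit was not always enough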;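 further: 100% = mean luminescence of untreated wells and 0% = no signal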). Conditions: H69AR lung tumor cells viability, ATP luminescence, 72 h; at 10 µM; stronger effect = lower value.
Test [4] is described as follows: MRP1 drug-resistance reversers in H69AR cells – cell-based, doxorubicin co-treatment, pilot screen (AID 601;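 active means viability loss from added drug above about 55%, and viability with drug at most 40%, in both replicates, limit read from the data, passing the limit was not always enough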). The following applies: CellTiter-Glo, 72 h, at 10 µM; for differential viability (reversal): stronger effect = higher value.
Test [5] in a line: yeast transport mutant growth inhibition pilot in 384-well plates, post-Golgi transport modulator project (AID 636; in the data active means inhibition above about 31%). Conditions: absorbance 615 nm, about 18 h, stronger effect = higher value.
A short description of test [6]: growth suppression of yeast trafficking mutant, preliminary HTS, modulators of trafficking downstream of Golgi apparatus project, 1536-format plate, OD 615 nm (AID 637; in the data active means inhibition above about 30%). The following applies: yeast transport mutant growth, absorbance 615 nm, 18 h; stronger effect = higher value.
Setting [7] is: H69AR cells + 2 uM doxorubicin, measured here: viability with 2 uM doxorubicin, stronger effect = lower value.
The mark [8] stands for this setting: H69AR cells, compound alone cytotoxicity.

Activity calls are given as the source filed them.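 How the source made its calls, unless noted: active means viability at or below 10% of carrier control in both of two separate runs; inconclusive means viability at or below 10% in only one of the two runs; inactive means the rest.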

Take `N#CCc1ccc(NC(=O)Nc2cccc(Cl)c2)cc1`: the viability in test [1] was 88% (inactive); in test [2], 76.9% (inactive); in test [3] it was 92.5% (inactive); in test [4] (setting [7]), 105%; in test [4] (setting [8]), 92.5%. In test [4] (H69AR cells + 2 uM doxorubicin), the differential viability (reversal) is -12.1% (inactive). For the same compound, the inhibition in test [5] is -6.44% (inactive); in test [6], 2.73% (inactive).
As to `CCOC(=O)n1c(=O)oc2cc(S(=O)(=O)N3CCCCC3)ccc21`, the viability is 97% (inactive) in test [1]; 112% (inactive) in test [2]; 90.2% (inactive) in test [3]; 90.8% in test [4] (setting [7]); 90.2% in test [4] (setting [8]). For the same compound, the differential viability (reversal) in test [4] (H69AR cells + 2 uM doxorubicin) is -0.62% (inactive). Besides, the inhibition in test [5] was -4.27% (inactive); in test [6], -2.91% (inactive).
As to `CC(C)(C)NC(=O)C(Cc1ccccc1)NS(=O)(=O)c1cccc2nsnc12` (stereo unspecified), the viability in test [1] was 87% (inactive); in test [2], 105% (inactive); in test [3] it was 87.8% (inactive); in test [4] (setting [7]) it was 95.3%; in test [4] (setting [8]), 87.8%. In addition, the differential viability (reversal) in test [4] (H69AR cells + 2 uM doxorubicin) was -7.5% (inactive). Also, the inhibition in test [5] was -9.86% (inactive); in test [6], -1.09% (inactive).
With `O=C(NS(=O)(=O)c1ccc(NC(=O)C2CCCO2)cc1)c1ccccc1` (stereo unspecified), the viability is 79% (inactive) in test [1]; 103% (inactive) in test [2]; 92.8% (inactive) in test [3]; 88.7% in test [4] (setting [7]); 92.8% in test [4] (setting [8]). Also, the differential viability (reversal) in test [4] (H69AR cells + 2 uM doxorubicin) is 4.17% (inactive). Further, the figures for the inhibition in test [5] and in test [6] were -6.35% (inactive) and -0.55% (inactive), respectively.
Consider `Cc1cc(C)n(-c2nc3c(c(=O)[nH]c(=O)n3C)n2Cc2ccc(F)cc2)n1`, for which the viability is 93% (inactive) in test [1]; 113% (inactive) in test [2]; 96.5% (inactive) in test [3]; 87.8% in test [4] (setting [7]); 96.5% in test [4] (setting [8]). Moreover, the differential viability (reversal) in test [4] (H69AR cells + 2 uM doxorubicin) is 8.69% (inactive). Moreover, the inhibition in test [5] was -4.19% (inactive); in test [6] it was -1.45% (inactive).
In the case of `Cc1nc2sccn2c(=O)c1CCN1CCC(=C(c2ccccc2)c2ccc(F)cc2)CC1`, the viability is 160% (inactive) in test [1]; 3.02% (active) in test [2]; 81.9% (inactive) in test [3]; 94.5% in test [4] (setting [7]); 81.9% in test [4] (setting [8]). Moreover, in test [4] (H69AR cells + 2 uM doxorubicin), the differential viability (reversal) is -12.5% (inactive). Further, the results for the inhibition in test [5] and in test [6] were -0.13% (inactive) and 24.5% (inactive), respectively.
As to `Cc1ccn2cc(CCNC(=O)CC(C)(C)C)nc2c1`, the viability in test [1] is 89% (inactive); in test [2], 113% (inactive); in test [3], 97.9% (inactive); in test [4] (setting [7]), 88.6%; in test [4] (setting [8]) it was 97.9%. Also, the differential viability (reversal) in test [4] (H69AR cells + 2 uM doxorubicin) is 9.27% (inactive). Moreover, the inhibition in test [5] was -4.19% (inactive); in test [6], -2.36% (inactive).
For the compound `COC(=O)C1=C(C)N(Cc2ccco2)C(=O)C1`, the viability in test [1] is 96% (inactive); in test [2] it was 103% (inactive); in test [3] it was 96.1% (inactive); in test [4] (setting [7]), 90.7%; in test [4] (setting [8]), 96.1%. The differential viability (reversal) in test [4] (H69AR cells + 2 uM doxorubicin) is 5.42% (inactive). The values for the inhibition in test [5] and in test [6] were -7.53% (inactive) and 5.82% (inactive), respectively.
Take `Cc1ccc(Nc2nc(N)nc(CN3CCN(Cc4ccc5c(c4)OCO5)CC3)n2)cc1`: the viability in test [1] is 93% (inactive); in test [2], 106% (inactive); in test [3], 82.2% (inactive); in test [4] (setting [7]), 79.7%; in test [4] (setting [8]), 82.2%. In addition, the differential viability (reversal) in test [4] (H69AR cells + 2 uM doxorubicin) was 2.44% (inactive). Further, the inhibition was -8.27% (inactive) in test [5] and -4.91% (inactive) in test [6].
With `Cc1cc(/C=N\O)c(C)n1-c1ccncc1`, the viability is 120% (inactive) in test [1]; 83.8% (inactive) in test [2]; 91.4% (inactive) in test [3]; 96.4% in test [4] (setting [7]); 91.4% in test [4] (setting [8]). Further, the differential viability (reversal) in test [4] (H69AR cells + 2 uM doxorubicin) was -5.03% (inactive). Further, the inhibition is -7.26% (inactive) in test [5] and -0.32% (inactive) in test [6].
With `Cc1ccccc1Cc1c(C)nc2c(C(=O)N3CCN(Cc4ccc5c(c4)OCO5)CC3)cnn2c1C`, the viability in test [1] is 103% (inactive); in test [2], 59.6% (inactive); in test [3], 79% (inactive); in test [4] (setting [7]), 72.1%; in test [4] (setting [8]) it was 79%. For the same compound, the differential viability (reversal) in test [4] (H69AR cells + 2 uM doxorubicin) is 6.94% (inactive). For the same compound, the inhibition in test [5] was -1.04% (inactive); in test [6] it was 1.48% (inactive).
Regarding `O=C(Cc1cccs1)N(c1ccccc1)C1C=CS(=O)(=O)C1` (stereo unspecified), the viability in test [1] is 118% (inactive); in test [2], 107% (inactive); in test [3] it was 106% (inactive); in test [4] (setting [7]) it was 76.7%; in test [4] (setting [8]) it was 106%. For the same compound, the differential viability (reversal) in test [4] (H69AR cells + 2 uM doxorubicin) was 28.9% (inactive). Further, the inhibition in test [5] was -3.07% (inactive); in test [6], -1.64% (inactive).
In the case of `COc1ccccc1NC(=O)N(Cc1ccco1)Cc1cc2cccc(C)c2[nH]c1=O`, the viability in test [1] is 90% (inactive); in test [2], 70.9% (inactive); in test [3] it was 75.8% (inactive); in test [4] (setting [7]), 74.7%; in test [4] (setting [8]), 75.8%. Further, in test [4] (H69AR cells + 2 uM doxorubicin), the differential viability (reversal) was 1.06% (inactive). The inhibition was -8.27% (inactive) in test [5] and -1.45% (inactive) in test [6].
Regarding `CSc1ccccc1NC(=O)CN(c1ccccc1)S(=O)(=O)N(C)C`, the viability in test [1] is 83% (inactive); in test [2], 98.3% (inactive); in test [3] it was 87.7% (inactive); in test [4] (setting [7]) it was 85.7%; in test [4] (setting [8]) it was 87.7%. Moreover, in test [4] (H69AR cells + 2 uM doxorubicin), the differential viability (reversal) was 2.04% (inactive). Further, the figures for the inhibition in test [5] and in test [6] were -8.49% (inactive) and 0.18% (inactive), respectively.
For `O=C(O)CCc1ccc(-c2ccc(F)cc2)n1CCC(=O)O`, the viability was 71% (inactive) in test [1]; 104% (inactive) in test [2]; 98.5% (inactive) in test [3]; 108% in test [4] (setting [7]); 98.5% in test [4] (setting [8]). The differential viability (reversal) in test [4] (H69AR cells + 2 uM doxorubicin) was -9.11% (inactive). In addition, the inhibition in test [5] was -7.53% (inactive); in test [6], 3.45% (inactive).
For `COc1ccc(OC)c(S(=O)(=O)Nc2ccc(O)c3ccccc23)c1`, the viability was 6% (active) in test [1]; 3.38% (active) in test [2]; 1.73% (active) in test [3]; 2.06% in test [4] (setting [7]); 1.73% in test [4] (setting [8]). Moreover, the differential viability (reversal) in test [4] (H69AR cells + 2 uM doxorubicin) is -0.325% (inactive). For the same compound, the values for the inhibition in test [5] and in test [6] were -2.5% (inactive) and -5.33% (inactive), respectively.
`Cc1cc(C(F)(F)F)c2c(C)nn(CCc3nn[nH]n3)c2n1`: the viability in test [1] was 105% (inactive); in test [2], 91.4% (inactive); in test [3], 96.1% (inactive); in test [4] (setting [7]) it was 98.1%; in test [4] (setting [8]), 96.1%. For the same compound, the differential viability (reversal) in test [4] (H69AR cells + 2 uM doxorubicin) was -1.98% (inactive). For the same compound, the inhibition is 0.14% (inactive) in test [5] and 12.2% (inactive) in test [6].

Broadly, the viability is a read-out of living cells in per cent, often relative to untreated cells. The inhibition is the drop in the measured response relative to a control, in per cent.
